Experimental data reported in ChEMBL document CHEMBL1140709, “Design, synthesis, and biological evaluation of (E)-styrylbenzylsulfones as novel anticancer agents” (J Med Chem, 2008).

What was measured:
Type in all cases: functional, cell-based
DLD-1 = assay: Antitumor activity against human DLD1 cells by trypan blue exclusion assay
Procedure, shortened: (§1)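 Tumour cells were grown in DMEM or RPMI with 10% fetal bovine serum and 1 unit/mL penicillin-streptomycin. They were seeded in six-well dishes at 1.0 × 10⁵ cells/mL/well, and compound was added 24 h later over a range of concentrations. After 96 h of exposure, viable cells in duplicate wells were counted by trypan blue exclusion.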

[1] = Antitumor activity against human H157 cells by trypan blue exclusion assay; details: NCI-H157; procedure, shortened: as §1
BT-20 = assay: Antitumor activity against human BT20 cells by trypan blue exclusion assay; procedure, shortened: as §1
DU-145 = assay: Antitumor activity against AR-negative human DU145 cells by trypan blue exclusion assay; procedure, shortened: as §1

Row | IC50 (DLD-1) | IC50 (BT-20) | IC50 (DU-145) | Structure (SMILES) | IC50 [1]
1 | > 20 µM | > 20 µM | > 20 µM | COc1ccc(CS(=O)(=O)/C=C/c2ccc(OC)c(OC)c2OC)cc1 | > 20 µM
2 | > 20 µM | > 20 µM | > 20 µM | COc1ccc(CS(=O)(=O)/C=C/c2ccc(OC)c(OC)c2)cc1 | > 20 µM
3 | 4 µM | 2.5 µM | 2 µM | COc1ccc(CS(=O)(=O)/C=C/c2ccc(F)cc2Cl)cc1 | 2.5 µM
4 | 15 µM | 10 µM | 7.5 µM | COc1cc(OC)c(/C=C/S(=O)(=O)Cc2ccc(Cl)cc2)c(OC)c1 | 15 µM
5 | 4 µM | 3 µM | 4 µM | COc1cc(OC)c(/C=C/S(=O)(=O)Cc2ccc(OC(F)(F)F)cc2)c(OC)c1 | 6 µM
6 | > 20 µM | > 20 µM | > 20 µM | COc1ccc(/C=C/S(=O)(=O)Cc2ccc(OC)cc2)cc1 | > 20 µM
7 | 20 µM | 15 µM | 7.5 µM | COc1cc(OC)c(/C=C/S(=O)(=O)Cc2ccc(O)cc2)c(OC)c1 | 20 µM
8 | 0.75 µM | 0.75 µM | 0.5 µM | COc1ccc(CS(=O)(=O)/C=C/c2c(OC)cc(F)cc2OC)cc1 | 0.5 µM
9 | > 20 µM | > 20 µM | > 20 µM | COc1ccc(CS(=O)(=O)/C=C/c2ccc(OC)cc2OC)cc1 | > 20 µM

More lines, now with the values behind:

Row | Structure (SMILES) | IC50 (DLD-1) | IC50 (BT-20) | IC50 (DU-145) | IC50 [1]
10 | COc1ccc(CS(=O)(=O)/C=C/c2c(C)cc(C)cc2C)cc1 | > 20 µM | > 20 µM | > 20 µM | > 20 µM
11 | COc1ccc(CS(=O)(=O)/C=C/c2c(OC)cc(O)cc2OC)cc1O | 0.5 µM | 0.25 µM | 0.5 µM | 0.5 µM
12 | COc1cc(OC)c(/C=C/S(=O)(=O)Cc2ccc(C#N)cc2)c(OC)c1 | 20 µM | 12.5 µM | 7.5 µM | 15 µM
13 | COc1ccc(CS(=O)(=O)/C=C/c2c(C)cccc2C)cc1 | > 20 µM | > 20 µM | > 20 µM | > 20 µM
14 | COc1ccc(CS(=O)(=O)/C=C/c2ccc(Cl)cc2)cc1 | 3 µM | 2 µM | 2.5 µM | 3.5 µM
15 | COc1cc(OC)c(/C=C/S(=O)(=O)Cc2cc(OC)c(OC)c(OC)c2)c(OC)c1 | > 20 µM | > 20 µM | > 20 µM | > 20 µM
16 | COc1cc(OC)c(/C=C/S(=O)(=O)Cc2ccc([N+](=O)[O-])cc2)c(OC)c1 | 15 µM | 15 µM | 15 µM | 20 µM
17 | COc1ccc(CS(=O)(=O)/C=C/c2cc(C)cc(C)c2)cc1 | > 20 µM | > 20 µM | > 20 µM | > 20 µM
